# Where two headings read alike, the source gives them in different places.
# T1: prolactin receptor (Rattus norvegicus, UniProt P05710)
# T1 sequence (P05710 20-310 isoform P05710-3 limits assumed): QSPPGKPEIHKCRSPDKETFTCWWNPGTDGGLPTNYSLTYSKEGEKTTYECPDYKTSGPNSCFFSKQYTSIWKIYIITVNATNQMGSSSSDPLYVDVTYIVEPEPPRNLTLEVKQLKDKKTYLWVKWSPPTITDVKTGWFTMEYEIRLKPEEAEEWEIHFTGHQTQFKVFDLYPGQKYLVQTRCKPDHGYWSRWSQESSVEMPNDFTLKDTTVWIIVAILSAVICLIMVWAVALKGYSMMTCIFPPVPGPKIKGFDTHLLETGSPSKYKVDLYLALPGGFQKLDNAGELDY
# Experiments:
# [1] = system: endosomal protease(s) of rat liver endosomes (GE fraction); assay type: in vitro ADME; details: mean ± SD, n = 3; for degradation within isolated endosomes by acid precipitation: cell-free system, 37C, up to 60 min, 10% TCA
# [2] = system: endosomal protease(s) of rat liver endosomes (GE fraction); assay: Sephadex G-50 chromatography of radioactivity acid-extracted from endosomes; assay type: in vitro ADME
# EGF receptor = details: freshly prepared endosomes; ref 49a; cited from earlier work
# insulin receptor = insulin receptor (Rattus norvegicus, UniProt P15127); assay: PEG precipitation of insulin-receptor complexes in endosomes; assay type: binding; details: for effect on insulin dissociation from receptor: 15 min, presence or absence of ATP, PCMB 1 mM
# [3] = Internalization of injected 125I-insulin into GE fraction of liver; assay type: in vivo, rat; details: 5 min after portal vein injection, 100 ng/100 g bw; mean ± SD, n = 9
# [4] = cited from earlier work
# [5] = system: endosomal insulin degrading activity (GE fraction); assay type: biochemical, rat; details: for effect on endosomal 125I-insulin degradation (in words): concentrations as in Tables I and II
# [6] = system: GE fraction proton translocase activity; assay: Cell-free ATP-dependent acidification assay; assay type: biochemical, rat; details: 1 µM added at end of incubation; acridine orange absorbance 492/540 nm
# How it was run: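 Pelleted at 16,000 g for 1 h, Dounce-resuspended, equilibrated 3-6 h at 4°C. Acridine orange 6 µM, ATP 0.4 mM (final); initial quench rates recorded. Test compound 1 µM added after incubation.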
# macrophage endosomes = details: identical cell-free system; cited from earlier work
# prolactin receptor = molecular target: T1, prolactin receptor; assay: Prolactin dissociation from its receptor in endosomes; assay type: binding
# [7] = Table I, 1 mM, acid solubility at 30 min, mean ± SD of 3 experiments
# [8] = Table II, nucleotide 10 mM (in place of ATP), 0-30 min, mean ± SD, n = 3
# [9] = Table II, 2 mM, 0-30 min, mean ± SD, n = 3
# [10] = Table II, 10 µM, 0-30 min, mean ± SD, n = 3
# [11] = Table II, 1 mM, 0-30 min, mean ± SD, n = 3
# [12] = Table II, 50 µM, 0-30 min, mean ± SD, n = 3
# Sequence of insulin receptor (P15127 27-759 limits assumed): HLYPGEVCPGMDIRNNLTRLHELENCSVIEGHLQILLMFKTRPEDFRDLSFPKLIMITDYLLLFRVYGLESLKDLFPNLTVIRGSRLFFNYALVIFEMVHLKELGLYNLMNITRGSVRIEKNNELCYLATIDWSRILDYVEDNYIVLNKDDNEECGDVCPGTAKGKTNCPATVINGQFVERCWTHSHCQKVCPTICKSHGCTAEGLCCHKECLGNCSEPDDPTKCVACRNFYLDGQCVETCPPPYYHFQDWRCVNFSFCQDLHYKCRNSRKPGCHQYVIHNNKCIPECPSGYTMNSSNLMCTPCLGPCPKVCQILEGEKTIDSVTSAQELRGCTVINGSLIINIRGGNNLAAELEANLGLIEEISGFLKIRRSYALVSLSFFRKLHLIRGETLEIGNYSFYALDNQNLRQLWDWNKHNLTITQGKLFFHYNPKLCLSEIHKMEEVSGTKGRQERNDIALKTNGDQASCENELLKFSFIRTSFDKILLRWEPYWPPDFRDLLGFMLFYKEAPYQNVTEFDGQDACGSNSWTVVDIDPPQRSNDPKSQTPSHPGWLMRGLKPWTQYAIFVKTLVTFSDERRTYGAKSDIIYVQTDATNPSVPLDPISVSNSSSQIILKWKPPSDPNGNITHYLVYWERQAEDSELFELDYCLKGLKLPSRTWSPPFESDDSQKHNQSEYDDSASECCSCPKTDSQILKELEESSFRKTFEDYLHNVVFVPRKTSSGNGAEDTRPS
# Sequence of insulin receptor (P15127 764-1383 partner limits assumed): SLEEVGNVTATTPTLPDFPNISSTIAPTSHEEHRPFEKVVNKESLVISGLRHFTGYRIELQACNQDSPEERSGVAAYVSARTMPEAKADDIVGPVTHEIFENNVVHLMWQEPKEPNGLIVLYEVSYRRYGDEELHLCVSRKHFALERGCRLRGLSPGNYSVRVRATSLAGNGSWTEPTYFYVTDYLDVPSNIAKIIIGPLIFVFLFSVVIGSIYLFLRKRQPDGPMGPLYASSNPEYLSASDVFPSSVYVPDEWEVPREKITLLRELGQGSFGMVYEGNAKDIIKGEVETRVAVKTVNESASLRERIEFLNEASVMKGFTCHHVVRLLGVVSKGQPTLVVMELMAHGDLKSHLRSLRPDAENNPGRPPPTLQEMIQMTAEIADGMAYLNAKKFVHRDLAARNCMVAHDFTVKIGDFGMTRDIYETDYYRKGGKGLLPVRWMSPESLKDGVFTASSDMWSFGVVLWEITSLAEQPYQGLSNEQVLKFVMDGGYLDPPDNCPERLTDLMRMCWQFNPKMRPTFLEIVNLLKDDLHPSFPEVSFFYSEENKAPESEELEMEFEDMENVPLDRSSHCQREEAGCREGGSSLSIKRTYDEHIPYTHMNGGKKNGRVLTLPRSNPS
molecule,measurement,setting,value
125I-EGF: mouse epidermal growth factor (Collaborative Research) radioiodinated by chloramine T method,degradation within isolated endosomes by acid precipitation,[1],not detectable
same,degradation within isolated endosomes by Sephadex G-50 chromatography,[2]; 0 vs 15 min incubation in cell-free system,not detectable
same,ligand dissociated from receptor,EGF receptor,43%
"125I-insulin: Porcine insulin (26.8 IU/mg, Eli Lilly) radioiodinated by the chloramine T method",125I-insulin degraded (percentage of control),"[1]; Table II, no nucleotide added (minus ATP), 0-30 min",35.4%
same,increase in size of peak eluting at position of radioiodotyrosine (peak III),"[2]; after 15 min incubation, rats given 2 µg 125I-insulin/100 g bw",threefold increase
same,intact 125I-insulin (acid precipitable) retained in freshly prepared endosomes,insulin receptor; 0 min,82%
same,degradation of insulin,insulin receptor; 15 min incubation +ATP,5.8 ng.mg cell fraction protein-1
same,dissociation of insulin from receptor,insulin receptor; 15 min incubation +ATP,1.7 ng insulin.mg cell fraction pr
same,loss and degradation of free insulin,insulin receptor; 15 min incubation minus ATP,2.1 ng.mg cell fraction protein-1
same,loss of receptor-bound insulin,insulin receptor; 15 min incubation minus ATP,no loss
same,internalized ligand dissociated from receptor,insulin receptor; freshly prepared endosomes,59%
same,proportion of intact insulin that was receptor-bound (PEG precipitable),"insulin receptor; freshly prepared endosomes, 0 min",41%
same,enrichment in GE fraction compared to parent homogenate,[3],40 + 4 fold
same,t1/2 of in vivo insulin clearance,[4],6 min
"c1cnc2c(c1)ccc1cccnc12 [1,10-Phenanthroline, 1,10-phenanthroline]",inhibition of 125I-insulin degradation,"[5]; 1 mM, 30 min",91%
same,125I-insulin degraded (percentage of control),[5]; [7],8.8%
same,effect on endosomal 125I-insulin degradation (in words),[5]; 30 min,Significant inhibition
same,effect on insulin dissociation from receptor,insulin receptor,inhibited
Nc1ncnc2c1ncn2[C@@H]1O[C@H](COP(=O)(O)OP(=O)(O)O)[C@@H](O)[C@H]1O [ADP],125I-insulin degraded (percentage of control),[5]; [8],40.0%
Nc1ncnc2c1ncn2[C@@H]1O[C@H](COP(=O)(O)OP(=O)(O)NP(=O)(O)O)[C@@H](O)[C@H]1O [AMP- PNP],125I-insulin degraded (percentage of control),[5]; [8],24.5%
Nc1ncnc2c1ncn2[C@@H]1O[C@H](COP(=O)(O)OP(=O)(O)OP(=O)(O)O)[C@@H](O)[C@H]1O [ATP],125I-insulin degraded (percentage of control),[5]; [8],100%
N=C(N)NC(=O)c1nc(Cl)c(N)nc1N [Amiloride],125I-insulin degraded (percentage of control),[5]; [9],96.6%
same,effect on endosomal 125I-insulin degradation (in words),[5]; 30 min,little effect
"CCN(CC)CCCC(C)Nc1ccnc2cc(Cl)ccc12 (centres unmarked) [Chioroquine, chloroquine]",inhibition of 125I-insulin degradation,"[5]; 2 mM, 30 min",~ 80%
same,125I-insulin degraded (percentage of control),[5]; [9],16.3%
same,effect on endosomal 125I-insulin degradation (in words),[5]; 30 min,inhibited markedly
"C(=NC1CCCCC1)=NC1CCCCC1 [DCCD, dicyclohexylcarbodiimide]",125I-insulin degraded (percentage of control),[5]; [10],50.4%
same,125I-insulin degraded (percentage of control),[5]; [11],38.7%
same,effect on endosomal 125I-insulin degradation (in words),[5]; 30 min,significant inhi- bition
O=C(O)CN(CCN(CC(=O)O)CC(=O)O)CC(=O)O [EDTA],effect on endosomal 125I-insulin degradation (in words),[5]; 30 min,no significant effect
Nc1nc2c(ncn2[C@@H]2O[C@H](COP(=O)(O)OP(=O)(O)OP(=O)(O)O)[C@@H](O)[C@H]2O)c(=O)[nH]1 [GTP],125I-insulin degraded (percentage of control),[5]; [8],52.8%
CC[C@@]1([C@@H]2O[C@@H]([C@H]3O[C@@](O)(CO)[C@H](C)C[C@@H]3C)C[C@@H]2C)CC[C@H]([C@]2(C)CC[C@]3(C[C@H](O)[C@@H](C)[C@@H]([C@@H](C)[C@@H](OC)[C@H](C)C(=O)O)O3)O2)O1 [Monensin],inhibition of 125I-insulin degradation,"[5]; 50 µM, 30 min",~ 80%
same,125I-insulin degraded (percentage of control),[5]; [12],20.6%
same,effect on endosomal 125I-insulin degradation (in words),[5]; 30 min,inhibited markedly
"CCN1C(=O)C=CC1=O [NEM, N-ethylmaleimide]",125I-insulin degraded (percentage of control),[5]; [10],23.6%
same,125I-insulin degraded (percentage of control),[5]; [11],26.8%
same,effect on endosomal 125I-insulin degradation (in words),[5]; 30 min,significant inhi- bition
same,effect on endosomal 125I-insulin degradation (in words),"[5]; 30 min, listed as N-ethylmaleimide (NEM)",inhibited markedly
CO[C@@H]1C[C@@H](C[C@H]2CC[C@H](C)[C@H]([C@@H](C)C(=O)O)O2)O[C@]2(O[C@](C)([C@H]3CC[C@@](C)([C@@H]4O[C@@H]([C@H]5O[C@@](O)(CO)[C@H](C)C[C@@H]5C)C[C@@H]4C)O3)C[C@H]2C)[C@@H]1C [Nigericin],inhibition of 125I-insulin degradation,"[5]; 50 µM, 30 min",~ 80%
same,125I-insulin degraded (percentage of control),[5]; [12],17.4%
same,effect on endosomal 125I-insulin degradation (in words),[5]; 30 min,inhibited markedly
same,effect on ATP-generated pH gradients of GE fraction,[6],dissipated rapidly
CC[C@H]1/C=C/C=C/C[C@@H](C)[C@H](O)[C@@](C)(O)C(=O)[C@@H](C)[C@H](O)[C@@H](C)C(=O)[C@@H](C)[C@H](O)[C@@H](C)/C=C/C(=O)O[C@@H]2[C@H](C)[C@H](CC1)O[C@]1(CC[C@H](C)[C@H](C[C@@H](C)O)O1)[C@H]2C [Oligomycin],125I-insulin degraded (percentage of control),"[5]; Table II, 5 µg/ml, 0-30 min, mean ± SD, n = 3",90.2%
same,effect on endosomal 125I-insulin degradation (in words),[5]; 30 min,little effect
"O=C(O)c1cc[c]([Hg][Cl])cc1 [PCMB, p-chloromercuribenzoic acid]",inhibition of 125I-insulin degradation,"[5]; 1 mM, 30 min",100%
same,125I-insulin degraded (percentage of control),[5]; [7],0%
same,effect on endosomal 125I-insulin degradation (in words),[5]; 30 min,Significant inhibition
same,effect on insulin dissociation from receptor,insulin receptor,inhibited
O=S(=O)(F)Cc1ccccc1 [PMSF],125I-insulin degraded (percentage of control),[5]; [7],89.2%
same,effect on endosomal 125I-insulin degradation (in words),[5]; 30 min,no significant effect
same,effect on degradation of mannose-BSA in macrophage endosomes,macrophage endosomes,inhibition of degradation
[O]=[V]([O-])([O-])[O-] [Vanadate],125I-insulin degraded (percentage of control),"[5]; Table II, 100 µM, 0-30 min, mean ± SD, n = 3",99.9%
same,effect on endosomal 125I-insulin degradation (in words),[5]; 30 min,little effect
Antipain,effect on endosomal 125I-insulin degradation (in words),[5]; 30 min,no significant effect
same,effect on degradation of mannose-BSA in macrophage endosomes,macrophage endosomes,inhibition of degradation
Aprotinin,effect on endosomal 125I-insulin degradation (in words),[5]; 30 min,no significant effect
Bacitracin,inhibition of 125I-insulin degradation,"[5]; 5 mg/ml, 30 min",40%
same,effect on endosomal 125I-insulin degradation (in words),[5]; 30 min,Significant inhibition
Leupeptin,effect on endosomal 125I-insulin degradation (in words),[5]; 30 min,no significant effect
same,effect on degradation of mannose-BSA in macrophage endosomes,macrophage endosomes,inhibition of degradation
Pepstatin,effect on endosomal 125I-insulin degradation (in words),[5]; 30 min,no significant effect
same,effect on degradation of mannose-BSA in macrophage endosomes,macrophage endosomes,inhibition of degradation
Triton X-100,125I-insulin degraded (percentage of control),"[5]; Table I, detergent 0.1%, 30 min, mean ± SD of 3 experiments",22.9%
same,effect on endosomal 125I-insulin degradation (in words),[5]; 30 min,Significant inhibition
Valinomycin,inhibition of 125I-insulin degradation,"[5]; 50 µM, 30 min",17%
"125I-prolactin: ovine prolactin (30.5 IU/mg) radioiodinated by chloramine T method (protein, UniProt P01240 31-229, looked up, 125I radiolabel) Prolactin: TPVCPNGPGNCQVSLRDLFDRAVMVSHYIHNLSSEMFNEFDKRYAQGKGFITMALNSCHTSSLPTPEDKEQAQQTHHEVLMSLILGLLRSWNDPLYHLVTEVRGMKGVPDAILSRAIEIEEENKRLLEGMEMIFGQVIPGAKETEPYPVWSGLPSLQTKDEDARHSAFYNLLHCLRRDSSKIDTYLKLLNCRIIYNNNC",degradation within isolated endosomes by acid precipitation,[1],No degradation
same,internalized ligand dissociated from receptor,prolactin receptor; after 15 min incubation in cell-free system,50%
same,internalized ligand dissociated from receptor,prolactin receptor; before incubation (freshly isolated endosomes),60%

# — publication PMC2115978 (The Journal of Cell Biology, 1990)
